Data reported in ChEMBL document CHEMBL5303300, “EUbOPEN Chemogenomics Library - Multiplex” (2023).
Values joined by “and” are separate entries in the source; they are usually repeats but may differ in a detail not shown here. Identical values can stand only once.

Assays:
Format in all cases: toxicity, cell-based
HEK-293T = test: Multiplex assay against HEK293T; settings: human, number of replicates 2
Outline: (§1)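 Phenotypes for tubulin, mitochondrial mass and membrane permeability are expressed as per cents of healthy-nucleus cells. Cells were stained live at seeding with Hoechst33342, BioTracker Green Microtubule Cytoskeleton Dye, MitoTracker Red and Annexin V Alexa Fluor 680, then imaged after compound addition on a CQ1 microscope at 37°C and 5% CO2. Machine-learning gating in CellPathfinder separated Hoechst high-intensity objects from normal cells, divided normal cells by nuclear state (healthy, pyknosed, fragmented) and divided pyknosed cells into mitotic or apoptotic.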

U2OS = test: Multiplex assay against U2OS; settings: human, number of replicates 2; outline: as §1
Fibroblast = test: Multiplex assay against human fibroblast; settings: number of replicates 2; outline: as §1
[1] = 12 h, 1 µM, compound concentration 1 uM
[2] = 12 h, 10 µM, compound concentration 10 uM
[3] = 24 h, 1 µM, compound concentration 1 uM
[4] = 24 h, 10 µM, compound concentration 10 uM
[5] = 48 h, 1 µM, compound concentration 1 uM
[6] = 48 h, 10 µM, compound concentration 10 uM

## CN(C)C/C=C/C(=O)Nc1cccc(S(=O)(=O)N2CCC(NC(=O)c3n[nH]cc3NC(=O)c3c(Cl)cc(Cl)cc3Cl)CC2)c1
HEK-293T; [1]
  Population Apoptotic (%): 38% and 72%
  Population Fragmented Nuclei (%): 3% and 4%
  Population Healthy Nuclei (%): 89% and 87%
  Population Hoechst High Intensity Objects (%): 10%
  Population Membrane Permeable-Phenotype (%): 2% and 1%
  Population Mitochondria Different-Phenotype (%): 49% and 45%
  Population Mitotic Cells (%): 61% and 28%
  Population Normal (%): 89%
  Population Pyknosed Nuclei (%): 6% and 7%
  Population Tubulin-Different-Phenotype (%): 86% and 90%
  Total Cell Count: 376 and 356
HEK-293T; [2]
  Population Apoptotic (%): 87% and 90%
  Population Fragmented Nuclei (%): 2% and 4%
  Population Healthy Nuclei (%): 84% and 79%
  Population Hoechst High Intensity Objects (%): 16% and 14%
  Population Membrane Permeable-Phenotype (%): 5% and 1%
  Population Mitochondria Different-Phenotype (%): 87% and 88%
  Population Mitotic Cells (%): 12% and 9%
  Population Normal (%): 83% and 85%
  Population Pyknosed Nuclei (%): 13% and 16%
  Population Tubulin-Different-Phenotype (%): 96% and 97%
  Total Cell Count: 417 and 374
HEK-293T; [3]
  Population Apoptotic (%): 80%
  Population Fragmented Nuclei (%): 2% and 3%
  Population Healthy Nuclei (%): 90% and 85%
  Population Hoechst High Intensity Objects (%): 13% and 11%
  Population Membrane Permeable-Phenotype (%): 1% and 0%
  Population Mitochondria Different-Phenotype (%): 70% and 63%
  Population Mitotic Cells (%): 19% and 20%
  Population Normal (%): 86% and 88%
  Population Pyknosed Nuclei (%): 7% and 10%
  Population Tubulin-Different-Phenotype (%): 87% and 89%
  Total Cell Count: 336 and 325
HEK-293T; [4]
  Population Apoptotic (%): 94% and 91%
  Population Fragmented Nuclei (%): 2% and 4%
  Population Healthy Nuclei (%): 64% and 53%
  Population Hoechst High Intensity Objects (%): 19% and 22%
  Population Membrane Permeable-Phenotype (%): 3% and 4%
  Population Mitochondria Different-Phenotype (%): 93% and 90%
  Population Mitotic Cells (%): 6% and 8%
  Population Normal (%): 80% and 77%
  Population Pyknosed Nuclei (%): 32% and 42%
  Population Tubulin-Different-Phenotype (%): 71% and 67%
  Total Cell Count: 381 and 319
HEK-293T; [5]
  Population Apoptotic (%): 92% and 73%
  Population Fragmented Nuclei (%): 3% and 2%
  Population Healthy Nuclei (%): 86% and 82%
  Population Hoechst High Intensity Objects (%): 20% and 12%
  Population Membrane Permeable-Phenotype (%): 1%
  Population Mitochondria Different-Phenotype (%): 75% and 81%
  Population Normal (%): 79% and 87%
  Population Pyknosed Nuclei (%): 10% and 15%
  Population Tubulin-Different-Phenotype (%): 85% and 91%
  Total Cell Count: 328 and 309
HEK-293T; [6]
  Population Apoptotic (%): 78% and 71%
  Population Fragmented Nuclei (%): 6%
  Population Healthy Nuclei (%): 30% and 25%
  Population Hoechst High Intensity Objects (%): 14%
  Population Membrane Permeable-Phenotype (%): 3% and 7%
  Population Mitochondria Different-Phenotype (%): 90% and 76%
  Population Mitotic Cells (%): 21% and 28%
  Population Normal (%): 85%
  Population Pyknosed Nuclei (%): 62% and 68%
  Population Tubulin-Different-Phenotype (%): 65% and 78%
  Total Cell Count: 442 and 399
U2OS; [1]
  Population Apoptotic (%): 78% and 85%
  Population Fragmented Nuclei (%): 15% and 10%
  Population Healthy Nuclei (%): 50% and 56%
  Population Hoechst High Intensity Objects (%): 0%
  Population Membrane Permeable-Phenotype (%): 15% and 7%
  Population Mitotic Cells (%): 21% and 14%
  Population Normal (%): 100% and 99%
  Population Pyknosed Nuclei (%): 35% and 33%
  Population Tubulin-Different-Phenotype (%): 65% and 50%
U2OS; [2]
  Population Apoptotic (%): 80% and 82%
  Population Fragmented Nuclei (%): 8% and 13%
  Population Healthy Nuclei (%): 15% and 11%
  Population Hoechst High Intensity Objects (%): 0%
  Population Membrane Permeable-Phenotype (%): 80% and 83%
  Population Mitochondria Different-Phenotype (%): 45% and 66%
  Population Mitotic Cells (%): 19% and 17%
  Population Normal (%): 99% and 100%
  Population Pyknosed Nuclei (%): 76% and 75%
  Population Tubulin-Different-Phenotype (%): 100% and 83%
U2OS; [3]
  Population Apoptotic (%): 65% and 93%
  Population Fragmented Nuclei (%): 25% and 9%
  Population Healthy Nuclei (%): 29% and 40%
  Population Hoechst High Intensity Objects (%): 0%
  Population Membrane Permeable-Phenotype (%): 6% and 13%
  Population Mitochondria Different-Phenotype (%): 13% and 20%
  Population Normal (%): 100%
  Population Pyknosed Nuclei (%): 45% and 50%
  Population Tubulin-Different-Phenotype (%): 86% and 59%
U2OS; [4]
  Population Apoptotic (%): 97%
  Population Fragmented Nuclei (%): 11% and 9%
  Population Healthy Nuclei (%): 4% and 3%
  Population Hoechst High Intensity Objects (%): 0% and 2%
  Population Membrane Permeable-Phenotype (%): 100% and 83%
  Population Mitochondria Different-Phenotype (%): 100% and 83%
  Population Mitotic Cells (%): 2%
  Population Normal (%): 100% and 97%
  Population Pyknosed Nuclei (%): 84% and 87%
  Population Tubulin-Different-Phenotype (%): 100%
U2OS; [5]
  Population Apoptotic (%): 76% and 97%
  Population Healthy Nuclei (%): 9% and 17%
  Population Hoechst High Intensity Objects (%): 4% and 5%
  Population Normal (%): 95% and 94%
  Population Pyknosed Nuclei (%): 60% and 74%
  Population Tubulin-Different-Phenotype (%): 100% and 82%
U2OS; [6]
  Population Apoptotic (%): 93%
  Population Fragmented Nuclei (%): 0% and 6%
  Population Healthy Nuclei (%): 23% and 10%
  Population Hoechst High Intensity Objects (%): 0% and 1%
  Population Membrane Permeable-Phenotype (%): 90% and 94%
  Population Mitochondria Different-Phenotype (%): 90% and 72%
  Population Mitotic Cells (%): 6%
  Population Normal (%): 100% and 98%
  Population Pyknosed Nuclei (%): 76% and 83%
  Population Tubulin-Different-Phenotype (%): 100% and 88%
Fibroblast; [1]
  Population Apoptotic (%): 51% and 32%
  Population Fragmented Nuclei (%): 12% and 7%
  Population Healthy Nuclei (%): 59% and 65%
  Population Hoechst High Intensity Objects (%): 0% and 1%
  Population Membrane Permeable-Phenotype (%): 11% and 14%
  Population Mitochondria Different-Phenotype (%): 1% and 5%
  Population Mitotic Cells (%): 48% and 67%
  Population Normal (%): 100% and 98%
  Population Pyknosed Nuclei (%): 28% and 26%
  Population Tubulin-Different-Phenotype (%): 45% and 40%
  Total Cell Count: 158 and 185
Fibroblast; [2]
  Population Apoptotic (%): 47% and 44%
  Population Fragmented Nuclei (%): 28% and 26%
  Population Healthy Nuclei (%): 36% and 40%
  Population Hoechst High Intensity Objects (%): 0%
  Population Membrane Permeable-Phenotype (%): 18% and 10%
  Population Mitochondria Different-Phenotype (%): 4% and 5%
  Population Mitotic Cells (%): 52% and 55%
  Population Normal (%): 100%
  Population Pyknosed Nuclei (%): 34% and 32%
  Population Tubulin-Different-Phenotype (%): 82% and 72%
  Total Cell Count: 243 and 248
Fibroblast; [3]
  Population Apoptotic (%): 74% and 57%
  Population Fragmented Nuclei (%): 12% and 11%
  Population Healthy Nuclei (%): 62% and 63%
  Population Hoechst High Intensity Objects (%): 0%
  Population Membrane Permeable-Phenotype (%): 12% and 17%
  Population Mitochondria Different-Phenotype (%): 6% and 3%
  Population Mitotic Cells (%): 25% and 42%
  Population Normal (%): 100%
  Population Pyknosed Nuclei (%): 25%
  Population Tubulin-Different-Phenotype (%): 52% and 41%
  Total Cell Count: 140 and 177
Fibroblast; [4]
  Population Apoptotic (%): 73% and 77%
  Population Fragmented Nuclei (%): 19% and 21%
  Population Healthy Nuclei (%): 15% and 20%
  Population Hoechst High Intensity Objects (%): 0%
  Population Membrane Permeable-Phenotype (%): 25% and 12%
  Population Mitochondria Different-Phenotype (%): 25% and 21%
  Population Mitotic Cells (%): 26% and 22%
  Population Normal (%): 99% and 100%
  Population Pyknosed Nuclei (%): 65% and 57%
  Population Tubulin-Different-Phenotype (%): 80% and 74%
  Total Cell Count: 227 and 226
Fibroblast; [5]
  Population Apoptotic (%): 70% and 64%
  Population Fragmented Nuclei (%): 14% and 12%
  Population Healthy Nuclei (%): 44% and 50%
  Population Hoechst High Intensity Objects (%): 0%
  Population Membrane Permeable-Phenotype (%): 18%
  Population Mitotic Cells (%): 29% and 35%
  Population Normal (%): 100%
  Population Pyknosed Nuclei (%): 40% and 37%
  Population Tubulin-Different-Phenotype (%): 39% and 51%
  Total Cell Count: 166 and 150
Fibroblast; [6]
  Population Apoptotic (%): 91% and 94%
  Population Fragmented Nuclei (%): 16% and 12%
  Population Healthy Nuclei (%): 5% and 6%
  Population Hoechst High Intensity Objects (%): 1% and 0%
  Population Membrane Permeable-Phenotype (%): 80% and 66%
  Population Mitochondria Different-Phenotype (%): 10% and 0%
  Population Mitotic Cells (%): 8% and 5%
  Population Normal (%): 98% and 99%
  Population Pyknosed Nuclei (%): 77% and 80%
  Population Tubulin-Different-Phenotype (%): 70% and 66%
  Total Cell Count: 191 and 189
